Experimental data from ChEMBL document CHEMBL1138658, “Novel 2-aminotetralin and 3-aminochroman derivatives as selective serotonin 5-HT7 receptor agonists and antagonists” (J Med Chem, 2004).

Legend:
[1] = organism: Rattus norvegicus; experiment: Inhibition of 3[H]8-OH--DPAT and [3H]5-HT binding to 5-hydroxytryptamine 1A receptor and 5-hydroxytryptamine 7 receptor in rat
How it was run: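 Displacement binding with [3H]-8-OH-DPAT at 5-HT1A in rat hippocampal cells, and with [3H]-5-HT at rat 5-HT7 expressed in CHO or Sf9 cells.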

[2] = molecular target: T1, 5-hydroxytryptamine receptor 1A (Rattus norvegicus, UniProt P19327); experiment: Inhibition of [3H]8-OH-DPAT binding to rat 5-hydroxytryptamine 1A receptor
T1 sequence (P19327 whole entry): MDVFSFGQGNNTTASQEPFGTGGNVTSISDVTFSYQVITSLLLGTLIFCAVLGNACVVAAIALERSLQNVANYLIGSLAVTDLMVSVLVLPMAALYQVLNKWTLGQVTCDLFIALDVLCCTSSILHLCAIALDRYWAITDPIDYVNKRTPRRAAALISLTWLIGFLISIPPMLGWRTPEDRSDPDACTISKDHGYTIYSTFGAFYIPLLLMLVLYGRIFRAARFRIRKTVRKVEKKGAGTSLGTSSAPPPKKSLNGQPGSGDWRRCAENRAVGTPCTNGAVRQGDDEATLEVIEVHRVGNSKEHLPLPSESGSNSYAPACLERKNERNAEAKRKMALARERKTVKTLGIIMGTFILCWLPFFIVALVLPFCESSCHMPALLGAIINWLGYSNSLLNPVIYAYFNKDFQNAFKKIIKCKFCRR
How it was run: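 Radioligand [3H]-8-OH-DPAT; receptor source either CHO cells expressing human 5-HT1A or rat hippocampal cells.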

[3] = molecular target: 5-hydroxytryptamine receptor 7 (Rattus norvegicus, UniProt P32305); experiment: Inhibition of [3H]-5-HT binding to rat 5-hydroxytryptamine 7 receptor
5-hydroxytryptamine receptor 7, sequence (P32305 whole entry): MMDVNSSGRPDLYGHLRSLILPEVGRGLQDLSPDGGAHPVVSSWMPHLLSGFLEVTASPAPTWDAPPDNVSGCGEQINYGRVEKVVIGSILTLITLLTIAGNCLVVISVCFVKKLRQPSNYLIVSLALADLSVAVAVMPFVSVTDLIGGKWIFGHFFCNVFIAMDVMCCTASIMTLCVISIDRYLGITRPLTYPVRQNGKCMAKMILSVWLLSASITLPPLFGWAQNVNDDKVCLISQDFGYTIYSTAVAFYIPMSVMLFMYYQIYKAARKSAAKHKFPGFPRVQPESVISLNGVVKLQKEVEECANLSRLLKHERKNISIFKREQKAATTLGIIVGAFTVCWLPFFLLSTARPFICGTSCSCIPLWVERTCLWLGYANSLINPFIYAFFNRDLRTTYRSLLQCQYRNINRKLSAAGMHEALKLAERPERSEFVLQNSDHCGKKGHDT
How it was run: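 Rat 5-HT7 receptor expressed in CHO or Sf9 cells; [3H]-5-HT radioligand displacement.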

[4] = molecular target: 5-hydroxytryptamine receptor 7 (Rattus norvegicus) (UniProt P32305); experiment: Stimulation of cAMP production in CHO cells expressing rat 5-hydroxytryptamine 7 receptor; type: functional, cell-based
5-hydroxytryptamine receptor 7 (Rattus norvegicus), sequence (P32305 whole entry): as above
How it was run: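 cAMP production in CHO cells expressing rat 5-HT7 receptor. Efficacy is expressed as percent of the 5-HT-stimulated production.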

[5] = molecular target: 5-hydroxytryptamine receptor 7 (Rattus norvegicus) (UniProt P32305); experiment: Stimulation of cAMP production in CHO cells expressing rat 5-hydroxytryptamine 7 receptor; Antagonist; type: functional, cell-based; settings: filed as antagonist
How it was run: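 Functional assay in CHO cells expressing rat 5-HT7 receptor, read as cAMP production. Efficacy is expressed as % of the cAMP production stimulated by 5-HT.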

[6] = molecular target: D(2) dopamine receptor (Homo sapiens) (UniProt P14416); experiment: Inhibition of [3H]raclopride binding to Dopamine receptor D2A in human
D(2) dopamine receptor (Homo sapiens), sequence (P14416 whole entry, looked up): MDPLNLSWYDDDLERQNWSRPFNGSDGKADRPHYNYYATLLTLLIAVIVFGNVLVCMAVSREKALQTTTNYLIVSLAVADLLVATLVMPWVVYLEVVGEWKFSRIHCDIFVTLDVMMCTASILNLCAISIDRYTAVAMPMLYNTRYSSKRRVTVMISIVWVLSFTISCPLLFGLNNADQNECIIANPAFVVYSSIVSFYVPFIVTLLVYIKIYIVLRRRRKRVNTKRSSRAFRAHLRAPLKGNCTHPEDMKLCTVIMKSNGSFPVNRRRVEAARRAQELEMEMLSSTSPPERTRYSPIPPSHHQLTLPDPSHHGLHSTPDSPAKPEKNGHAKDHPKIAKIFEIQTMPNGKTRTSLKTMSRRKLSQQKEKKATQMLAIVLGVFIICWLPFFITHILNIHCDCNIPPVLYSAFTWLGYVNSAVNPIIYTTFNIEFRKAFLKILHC

| SMILES | Ratio [1] | Ki [2] | Ki [3] | Efficacy [4] | Efficacy [5] | Ki [6] |
| --- | --- | --- | --- | --- | --- | --- |
| CCCN(CCC)[C@H]1CCc2c(cccc2-c2ccc(OC)cc2)C1 | 0.12 | 1.49 nM | 12.4 nM |  |  |  |
| CCCN(CCC)[C@H]1CCc2c(cccc2-c2ccccc2)C1 | 0.26 | 0.87 nM | 3.38 nM | 100% |  |  |
| O=S(=O)(c1ccc2c(c1)CC=C2)N1CCC[C@@H]1CCN1CCC(Oc2ccc(Cl)cc2)CC1 | 282 | 562 nM | 1.99 nM |  | Antagonist |  |
| COc1cccc(OC)c1-c1cccc2c1CC[C@H](N)C2 | > 12.7 | > 1000 nM | 78.7 nM |  |  |  |
| CCCN(CCC)[C@H]1COc2c(cccc2-c2c(OC)cccc2OC)C1 | 27 | 174 nM | 6.44 nM | 154% |  |  |
| CCCN(CCC)[C@@H]1COc2c(cccc2-c2ccccc2OC)C1 | 1.9 | 680 nM | 364 nM |  |  | 2110 nM |
| CCCN(CCC)[C@H]1CCc2c(cccc2-c2ccccc2OC)C1 | 6.8 | 11.7 nM | 1.73 nM | 100% |  |  |
| Cc1cccc(C#N)c1-c1cccc2c1-c1cccc3c1[C@@H](C2)N(C)CC3 | 37 | 142 nM |  |  | Antagonist | 498 nM |
| CCCN(CCC)[C@H]1COc2c(cccc2-c2ccccc2OC)C1 | 3.8 | 10.3 nM | 2.7 nM | 100% |  | 512 nM |
| CCCN(CCC)[C@H]1COc2c(cccc2-c2ccc(OC)cc2)C1 |  | 1.31 nM | 12.6 nM | 91% |  |  |
| CCCN(CCC)[C@H]1COc2c(cccc2-c2ccccc2)C1 |  | 1.23 nM | 2.92 nM | 100% |  |  |
| COc1cccc(OC)c1-c1cccc2c1OC[C@H](N(C)C)C2 | > 189 | > 1000 nM | 5.29 nM | 28% |  |  |
| O=C1c2ccccc2CCCN1CCN1CCC(n2c(=O)[nH]c3cc(F)ccc32)CC1 |  | 479 nM | 2.24 nM |  |  |  |
| O=C1Nc2cccc3c2C1(CCCCN1CCc2sccc2C1)CCC3 (configuration not stated) | 79 | 513 nM | 6.46 nM |  | Antagonist |  |
| O=C1c2ccccc2CCCN1CCN1CCC(n2c(O)nc3cc(F)ccc32)CC1 |  |  |  |  | Antagonist |  |
